Assay results from ChEMBL document CHEMBL1138326, “Structure-based design, synthesis, and biological evaluation of indomethacin derivatives as cyclooxygenase-2 inhibiting nitric oxide donors” (J Med Chem, 2007).
pIC50: −log10 of the molar value.

How the values were obtained:
[1] = molecular target: T1, Prostaglandin G/H synthase 1 (Homo sapiens, UniProt P23219); experiment: Inhibition of COX1 in human whole blood assessed as effect on A23187-induced thromboxane B2 production; type: tissue-based
T1 sequence (P23219 whole entry): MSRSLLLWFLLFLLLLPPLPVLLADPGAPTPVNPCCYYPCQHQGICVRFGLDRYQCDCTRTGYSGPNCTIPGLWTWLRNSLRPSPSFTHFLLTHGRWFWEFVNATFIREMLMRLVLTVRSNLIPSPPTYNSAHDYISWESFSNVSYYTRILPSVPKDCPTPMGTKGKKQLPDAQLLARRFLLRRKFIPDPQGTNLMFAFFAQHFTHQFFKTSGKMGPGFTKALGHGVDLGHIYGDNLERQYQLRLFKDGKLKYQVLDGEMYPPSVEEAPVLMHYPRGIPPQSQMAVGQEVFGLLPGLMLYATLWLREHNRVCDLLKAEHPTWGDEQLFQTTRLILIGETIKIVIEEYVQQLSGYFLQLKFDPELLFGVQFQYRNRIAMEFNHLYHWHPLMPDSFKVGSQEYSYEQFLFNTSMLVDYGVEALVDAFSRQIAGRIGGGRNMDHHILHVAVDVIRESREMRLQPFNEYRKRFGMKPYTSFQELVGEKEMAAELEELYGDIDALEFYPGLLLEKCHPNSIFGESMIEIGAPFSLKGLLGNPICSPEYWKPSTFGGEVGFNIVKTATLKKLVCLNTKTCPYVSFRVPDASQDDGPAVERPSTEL

[2] = molecular target: T1, Prostaglandin G/H synthase 1; experiment: Inhibition of COX1 in human whole blood assessed as effect on A23187-induced thromboxane B2 production at 100 uM relative to control; values are per cent of control
[3] = molecular target: T1, Prostaglandin G/H synthase 1; experiment: Inhibition of COX1 in human whole blood assessed as effect on A23187-induced thromboxane B2 production at 10 uM relative to control; values are per cent of control
[4] = molecular target: T1, Prostaglandin G/H synthase 1; experiment: Inhibition of COX1 in human whole blood assessed as effect on A23187-induced thromboxane B2 production at 1 uM relative to control; values are per cent of control
[5] = molecular target: T1, Prostaglandin G/H synthase 1; experiment: Inhibition of COX1 in human whole blood assessed as effect on A23187-induced thromboxane B2 production at 3 uM relative to control; values are per cent of control
[6] = molecular target: T1, Prostaglandin G/H synthase 1; experiment: Inhibition of COX1 in human whole blood assessed as effect on A23187-induced thromboxane B2 production at 30 uM relative to control; values are per cent of control
Homo sapiens = organism: Homo sapiens; experiment: Selectivity for human COX2 over human COX1
[7] = molecular target: T1, Prostaglandin G/H synthase 1; experiment: Inhibition of COX1 in human whole blood assessed as effect on A23187-induced thromboxane B2 production at 0.3 uM relative to control; values are per cent of control
Rattus norvegicus [8] = experiment: Antiinflammatory activity against intrapouch dosed Sprague-Dawley rat carrageenan air-pouch model assessed as reduction of prostaglandin E2 at 45 umol/kg; type: functional; set-up: scale not given: the % may be the effect or the level left
In short: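 Air pouch made with 20 mL sterile air sc on day -6 and 10 mL more on day -3; rats fasted 18 h. Compound in 0.5% methocel injected into the pouch 1 h before carrageenan (1 mL of 1.0% in saline). After 4 h, exudate recovered with PBS/heparin and assayed for PGE2 by enzyme immunoassay.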

Rattus norvegicus [9] = experiment: Antiinflammatory activity against Sprague-Dawley rat carrageenan air-pouch model assessed as reduction of prostaglandin E2 at 45 umol/kg, po; type: functional; set-up: scale not given: the % may be the effect or the level left
In short: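 Air pouches raised by sc injection of 20 mL sterile air (day -6) plus 10 mL on day -3; rats fasted 18 h. Compound suspended in 0.5% methocel given orally 1 h before intrapouch carrageenan (1 mL of 1.0% in saline). Exudate collected 4 h later after PBS/heparin lavage; PGE2 by enzyme immunoassay. Means ± SEM, n = 6–22; ANOVA with Dunnett's test vs vehicle.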

[10] = molecular target: T2, Prostaglandin G/H synthase 2 (Homo sapiens) (UniProt P35354); experiment: Inhibition of COX2 in human whole blood assessed as effect on LPS-induced thromboxane B2 production at 30 uM relative to control; values are per cent of control
T2 sequence (whole entry): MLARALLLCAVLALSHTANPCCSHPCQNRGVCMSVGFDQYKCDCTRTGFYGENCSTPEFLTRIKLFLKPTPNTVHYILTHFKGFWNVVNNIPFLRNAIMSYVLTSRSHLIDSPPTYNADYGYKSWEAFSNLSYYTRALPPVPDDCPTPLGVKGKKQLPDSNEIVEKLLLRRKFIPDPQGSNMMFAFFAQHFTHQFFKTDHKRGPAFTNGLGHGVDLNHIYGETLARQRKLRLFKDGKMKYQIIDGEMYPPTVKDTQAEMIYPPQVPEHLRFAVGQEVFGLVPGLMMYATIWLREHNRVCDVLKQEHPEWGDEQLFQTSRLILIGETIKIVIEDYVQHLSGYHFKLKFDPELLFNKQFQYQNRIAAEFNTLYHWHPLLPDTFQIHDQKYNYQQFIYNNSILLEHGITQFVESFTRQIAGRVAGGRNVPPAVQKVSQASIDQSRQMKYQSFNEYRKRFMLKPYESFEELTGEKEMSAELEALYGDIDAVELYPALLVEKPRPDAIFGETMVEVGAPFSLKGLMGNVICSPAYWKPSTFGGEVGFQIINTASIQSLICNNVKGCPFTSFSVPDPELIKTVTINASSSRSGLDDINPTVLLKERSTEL

SMILES: COc1cc2c(CC(=O)OCc3ccccc3)c(C)n(C(=O)c3ccc(Cl)cc3)c2cc1Cl
- pIC50 [1]: < 4.00
- residual activity [2]: 58%

SMILES: COc1ccc2c(c1)c(CC(=O)N(OC(C)=O)C(C)=O)c(C)n2C(=O)c1ccc(Cl)cc1
- pIC50 [1]: > 6.00
- residual activity [2]: 6%
- residual activity [3]: 14%
- residual activity [4]: 39%

SMILES: COc1ccc2c(c1)c(CC(=O)NCC(C)(C)CO[N+](=O)[O-])c(C)n2C(=O)c1ccc(Cl)cc1
- pIC50 [1]: 5.59
- residual activity [2]: 3%
- residual activity [5]: 45%
- residual activity [3]: 25%
- residual activity [4]: 78%
- residual activity [6]: 3%

SMILES: COc1ccc2c(c1)c(CCNC(=O)c1ccc(CO[N+](=O)[O-])cc1)c(C)n2C(=O)c1ccc(Cl)cc1
- pIC50 [1]: > 6.00

SMILES: COc1ccc2c(c1)c(CC(=O)NOCCCO)c(C)n2C(=O)c1ccc(Cl)cc1
- pIC50 [1]: > 6.52
- residual activity [2]: 1%
- Ratio IC50 (Homo sapiens): < 0.4
- residual activity [7]: 28%

SMILES: COc1ccc2c(c1)c(CC(=O)NCCCO[N+](=O)[O-])c(C)n2Cc1ccc(S(C)(=O)=O)cc1
- residual activity [2]: 53%

SMILES: COc1ccc2c(c1)c(CCOC(=O)NS(=O)(=O)NCCCO[N+](=O)[O-])c(C)n2C(=O)c1ccc(Cl)cc1
- residual activity [2]: 61%
- residual activity [3]: 100%
- residual activity [4]: 100%

SMILES: COc1ccc2c(c1)c(CC(=O)O)c(C)n2CC1CCCCC1
- residual activity [2]: 85%

SMILES: COc1ccc2c(c1)c(CCNS(=O)(=O)CCCO)c(C)n2C(=O)c1ccc(Cl)cc1
- pIC50 [1]: 5.43
- Activity (Rattus norvegicus [8]): 98%
- residual activity [2]: 6%
- Activity (Rattus norvegicus [9]): 96%
- residual activity [5]: 51%
- residual activity [3]: 33%
- Ratio IC50 (Homo sapiens): 3.5
- residual activity [4]: 73%
- residual activity [7]: 82%
- residual activity [6]: 23%
- residual activity [10]: 0%

SMILES: COc1ccc2c(c1)c(CCNS(=O)(=O)CCCO[N+](=O)[O-])c(C)n2C(=O)c1ccc(Cl)cc1
- pIC50 [1]: 4.96
- Activity (Rattus norvegicus [8]): 59%
- residual activity [2]: 16%
- Activity (Rattus norvegicus [9]): 44%
- residual activity [5]: 68%
- residual activity [3]: 57%
- residual activity [4]: 100%
- residual activity [6]: 20%
- residual activity [10]: 7%

SMILES: COc1ccc2c(c1)c(CC(=O)NC(CO[N+](=O)[O-])(CO[N+](=O)[O-])CO[N+](=O)[O-])c(C)n2C(=O)c1ccc(Cl)cc1
- pIC50 [1]: 5.92
- residual activity [2]: 1%
- residual activity [5]: 16%
- residual activity [3]: 11%
- residual activity [4]: 50%

SMILES: COc1ccc2c(c1)c(CC(=O)NOC(C)=O)c(C)n2C(=O)c1ccc(Cl)cc1
- pIC50 [1]: 5.44
- residual activity [2]: 7%
- residual activity [3]: 34%
- residual activity [4]: 68%

SMILES: COc1ccc2c(c1)c(CCP(=O)(O)O)c(C)n2C(=O)c1ccc(Cl)cc1
- residual activity [2]: 76%

SMILES: COc1ccc2c(c1)c(CCO)c(C)n2CC1CCCCC1
- residual activity [2]: 95%

SMILES: COc1ccc2c(c1)c(CCO[N+](=O)[O-])c(C)n2C(=O)c1ccc(Cl)cc1
- residual activity [2]: 15%
- residual activity [3]: 73%
- residual activity [4]: 69%

SMILES: COc1ccc2c(c1Cl)c(CC(=O)OCc1ccccc1)c(C)n2C(=O)c1ccc(Cl)cc1
- pIC50 [1]: < 4.00
- residual activity [2]: 65%

SMILES: COc1ccc2c(c1)c(CC(=O)NCCCO[N+](=O)[O-])c(C)n2CC1CCCCC1
- residual activity [2]: 100%

SMILES: COc1ccc2c(c1)c(CC(=O)NOCc1ccccc1)c(C)n2C(=O)c1ccc(Cl)cc1
- pIC50 [1]: > 6.52
- residual activity [2]: 0%

SMILES: Cc1c(CC(=O)O)c2cc(O)ccc2n1C(=O)c1ccc(Cl)cc1
- residual activity [2]: 18%
- residual activity [5]: 80%
- residual activity [3]: 55%
- residual activity [4]: 100%
- residual activity [10]: 0%

SMILES: COc1ccc2c(c1)c(CCO[N+](=O)[O-])c(C)n2CC1CCCCC1
- residual activity [2]: 93%

SMILES: Cc1c(CC(=O)NCCCO[N+](=O)[O-])c2cc(O)ccc2n1C(=O)c1ccc(Cl)cc1
- pIC50 [1]: 5.33
- residual activity [2]: 1%
- residual activity [5]: 74%
- residual activity [3]: 27%
- residual activity [6]: 1%
- residual activity [10]: 2%

SMILES: COc1ccc2c(c1)c(CCOC(=O)NS(=O)(=O)OCCCO[N+](=O)[O-])c(C)n2C(=O)c1ccc(Cl)cc1
- residual activity [2]: 44%

SMILES: Cc1c(CC(=O)NCCCO[N+](=O)[O-])c2cc(OS(N)(=O)=O)ccc2n1C(=O)c1ccc(Cl)cc1
- pIC50 [1]: < 4.00
- residual activity [2]: 65%
- residual activity [3]: 92%
- Ratio IC50 (Homo sapiens): > 4
- residual activity [4]: 100%
- residual activity [10]: 46%

SMILES: COc1ccc2c(c1)c(CC(=O)NOCCO)c(C)n2C(=O)c1ccc(Cl)cc1
- pIC50 [1]: > 6.00
- residual activity [2]: 1%
- residual activity [5]: 20%
- residual activity [3]: 3%

SMILES: COc1ccc2c(c1)c(CCNC(=O)NCCCO[N+](=O)[O-])c(C)n2C(=O)c1ccc(Cl)cc1
- pIC50 [1]: 5.52
- residual activity [2]: 2%
- residual activity [3]: 29%
- Ratio IC50 (Homo sapiens): 0.3
- residual activity [4]: 93%

SMILES: COc1ccc2c(c1)c(CCOC(=O)NCCCO[N+](=O)[O-])c(C)n2C(=O)c1ccc(Cl)cc1
- residual activity [2]: 62%
- residual activity [3]: 74%
- residual activity [4]: 83%

SMILES: Cc1c(CC(=O)NCCCO)c2cc(O)ccc2n1C(=O)c1ccc(Cl)cc1
- pIC50 [1]: 5.27
- residual activity [2]: 8%
- residual activity [5]: 58%
- residual activity [3]: 40%
- residual activity [4]: 83%
- residual activity [6]: 7%
- residual activity [10]: 4%

SMILES: COc1ccc2c(c1)c(CCNS(=O)(=O)c1ccc(CO[N+](=O)[O-])cc1)c(C)n2C(=O)c1ccc(Cl)cc1
- pIC50 [1]: 5.72
- residual activity [2]: 12%
- residual activity [3]: 23%
- residual activity [4]: 68%

SMILES: COc1ccc2c(c1)c(CC(=O)NO)c(C)n2C(=O)c1ccc(Cl)cc1 [OXAMETACIN]
- pIC50 [1]: 5.55
- residual activity [2]: 2%
- residual activity [3]: 29%
- residual activity [4]: 84%

SMILES: COc1cc2c(CC(=O)O)c(C)n(C(=O)c3ccc(Cl)cc3)c2cc1Cl
- pIC50 [1]: 5.80
- residual activity [2]: 13%
- residual activity [5]: 41%
- residual activity [3]: 24%
- Ratio IC50 (Homo sapiens): 0.4
- residual activity [4]: 61%
- residual activity [6]: 2%
- residual activity [10]: 0%

SMILES: COc1ccc2c(c1)c(CCO)c(C)n2C(=O)c1ccc(Cl)cc1
- pIC50 [1]: 5.64
- residual activity [2]: 0%
- residual activity [5]: 18%
- residual activity [3]: 16%
- residual activity [4]: 76%

SMILES: COc1ccc2c(c1)c(CC(=O)O)c(C)n2C(=O)c1ccc(Cl)cc1 [INDOMETHACIN]
- Activity (Rattus norvegicus [8]): 97%

SMILES: CCOC(=O)Cc1c(C)n(CC2CCCCC2)c2ccc(OC)cc12
- residual activity [2]: 85%

SMILES: COc1ccc2c(c1)c(CC(=O)NCCCCO)c(C)n2C(=O)c1ccc(Cl)cc1
- pIC50 [1]: 5.62
- residual activity [2]: 1%
- residual activity [5]: 46%
- residual activity [3]: 23%
- Ratio IC50 (Homo sapiens): 2
- residual activity [4]: 64%

SMILES: COc1ccc2c(c1)c(CC(=O)O)c(C)n2Cc1ccc(S(C)(=O)=O)cc1
- residual activity [2]: 87%

SMILES: COc1ccc2c(c1)c(CCN)c(C)n2C(=O)c1ccc(Cl)cc1
- pIC50 [1]: < 5.00
- residual activity [2]: 1%
- residual activity [3]: 100%
- residual activity [4]: 100%
- residual activity [10]: 78%
